Test results as given in ChEMBL document CHEMBL3763142, “Discovery of potent anti-tuberculosis agents targeting leucyl-tRNA synthetase” (Bioorg Med Chem, 2016).
pIC50: −log10 of the molar value. In brackets after ≈: the same amount, converted by molar mass.

Legend:
[1] = system: Mycobacterium tuberculosis; test: Antimicrobial activity against Mycobacterium tuberculosis H37Rv assessed as growth inhibition after 5 days by fluorescence analysis; conditions: 120 h
[2] = Inhibition of Mycobacterium tuberculosis leucyl-tRNA synthetase assessed as reduction of [14C]-L-leucine ligation to tRNA incubated for 5 mins by scintillation counting method in presence of ATP
In short: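 His-tag Ni-NTA-purified M. tuberculosis LeuRS (25 nM) expressed in E. coli Rosetta (DE3). Buffer: 100 mM Tris-HCl pH 8.0, 10 mM MgCl2, 2 mM DTT, 90 µM [14C]-L-leucine, 4 mg/ml E. coli tRNA. Inhibitor (DMSO) preincubated 5 min at 37 °C; started with 2 mM ATP (final). TCA-quenched, scintillation-counted; at least triplicates averaged for IC50.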

[3] = Cytotoxicity against mouse J774 cells assessed as cell viability at 0.8 ug/ml by MTT assay; type: cell-based; conditions: read-out: Activity
In short: (§1)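 MTT proliferation assay on uninfected J774 macrophages, run in parallel with the intracellular infection assay at the same three concentrations. Reported as percentage viability.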

[4] = system: Mycobacterium tuberculosis; test: Antimicrobial activity against Mycobacterium tuberculosis infected in mouse J774 cells assessed as log reduction of bacterial burden at 80 ug/ml after 7 days; type: functional
In short: (§2)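 J774 cells in RPMI 1640 with L-glutamine/FBS, 2.0*10^5 per well, then switched to 1% FBS. Infected 4 h at MOI 5, washed, drug added for 7 days. At 0 and 7 d, lysed with SDS, DNase-treated and plated on 7H10 agar for CFU. Log reduction is from 0 h to day 7; duplicates, rifampin positive control.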

[5] = target: Leucine--tRNA ligase, cytoplasmic (Homo sapiens, UniProt Q9P2J5); test: Inhibition of human leucyl-tRNA synthetase assessed as reduction of [14C]-L-leucine ligation to tRNA incubated for 5 mins by scintillation counting method in presence of ATP
[6] = system: Mycobacterium tuberculosis; test: Antimicrobial activity against Mycobacterium tuberculosis infected in mouse J774 cells assessed as log reduction of bacterial burden at 0.8 ug/ml after 7 days; type: functional; in short: as §2
[7] = Cytotoxicity against mouse J774 cells assessed as cell viability at 80 ug/ml by MTT assay; type: cell-based; conditions: read-out: Activity; in short: as §1
[8] = system: Mycobacterium tuberculosis; test: Antimicrobial activity against Mycobacterium tuberculosis infected in mouse J774 cells assessed as log reduction of bacterial burden at 8 ug/ml after 7 days; type: functional; in short: as §2
[9] = Cytotoxicity against mouse J774 cells assessed as cell viability at 8 ug/ml by MTT assay; type: cell-based; conditions: read-out: Activity; in short: as §1

Sequence of Leucine--tRNA ligase, cytoplasmic (Q9P2J5 whole entry): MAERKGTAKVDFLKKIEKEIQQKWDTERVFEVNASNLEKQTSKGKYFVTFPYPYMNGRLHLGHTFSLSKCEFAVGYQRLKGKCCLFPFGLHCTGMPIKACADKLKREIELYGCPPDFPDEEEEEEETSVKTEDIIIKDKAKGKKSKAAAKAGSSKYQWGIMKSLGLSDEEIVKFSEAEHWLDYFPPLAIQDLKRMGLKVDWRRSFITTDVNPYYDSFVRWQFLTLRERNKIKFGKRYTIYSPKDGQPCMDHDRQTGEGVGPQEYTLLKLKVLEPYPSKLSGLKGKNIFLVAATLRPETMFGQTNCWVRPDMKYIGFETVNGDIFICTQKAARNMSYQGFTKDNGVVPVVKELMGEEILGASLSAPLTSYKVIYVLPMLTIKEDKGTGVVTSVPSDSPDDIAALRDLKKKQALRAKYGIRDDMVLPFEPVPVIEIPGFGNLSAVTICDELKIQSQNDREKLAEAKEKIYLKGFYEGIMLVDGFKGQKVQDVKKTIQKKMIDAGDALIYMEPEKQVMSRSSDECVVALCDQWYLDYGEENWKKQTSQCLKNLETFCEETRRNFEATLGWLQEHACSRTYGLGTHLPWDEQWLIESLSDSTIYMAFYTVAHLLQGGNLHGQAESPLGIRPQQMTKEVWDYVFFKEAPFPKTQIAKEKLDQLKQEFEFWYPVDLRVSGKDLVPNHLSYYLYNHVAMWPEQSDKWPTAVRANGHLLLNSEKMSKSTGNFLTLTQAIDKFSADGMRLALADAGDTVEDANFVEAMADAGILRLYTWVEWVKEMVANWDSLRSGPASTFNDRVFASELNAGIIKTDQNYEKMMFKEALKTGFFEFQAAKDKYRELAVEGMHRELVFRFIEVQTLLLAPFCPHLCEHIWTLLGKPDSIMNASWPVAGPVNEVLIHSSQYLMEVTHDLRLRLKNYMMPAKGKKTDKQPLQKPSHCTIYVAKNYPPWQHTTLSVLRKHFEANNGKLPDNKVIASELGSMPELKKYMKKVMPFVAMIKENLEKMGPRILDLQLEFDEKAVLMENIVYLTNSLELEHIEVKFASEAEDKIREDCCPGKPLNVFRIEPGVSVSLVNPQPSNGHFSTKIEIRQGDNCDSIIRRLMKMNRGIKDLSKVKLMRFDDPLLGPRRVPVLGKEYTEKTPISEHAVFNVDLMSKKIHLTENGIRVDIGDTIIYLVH

## O=[N+]([O-])c1cc(/C=N\Nc2nccs2)ccc1O
[1]
  pIC50: 4.23
  IC90: > 100 µM
[2]
  pIC50: 4.70

## COc1cc(/C=N\Nc2nc(-c3ccc(Br)cc3)cs2)cc([N+](=O)[O-])c1O
[3]
  viability at 0.8 ug/ml: 100%
[1]
  pIC50: 5.00
  IC90: 13.5 µM
  MIC: 25 µM (≈ 11.2 µg/mL)
[4]
  Activity: 1.2 deltalog10CFU
[5]
  pIC50: 3.94
[2]
  pIC50: 5.22
[6]
  Activity: 1.96 deltalog10CFU
[7]
  viability at 80 ug/ml: 10%
[8]
  Activity: 1.42 deltalog10CFU
[9]
  viability at 8 ug/ml: < 10%

## Oc1ccc(/C=N/Nc2nc(-c3ccccc3)c(-c3ccccc3)s2)cc1
[2]
  pIC50: < 4.70

## COc1cc(/C=N/Nc2nc(-c3ccccc3)c(-c3ccccc3)s2)cc(OC)c1O
[2]
  pIC50: < 4.70

## COc1cc(/C=N/Nc2nc(-c3ccc(Br)cc3)cs2)cc(OC)c1OC
[2]
  pIC50: < 4.70

## COc1cc(/C=N/Nc2nc(C)c(C(C)=O)s2)cc(Br)c1O
[2]
  pIC50: < 4.70

## O=[N+]([O-])c1cccc(-c2csc(N/N=C/c3ccccc3O)n2)c1
[2]
  pIC50: < 4.70

## CC(=O)c1sc(N/N=C/c2cc(Br)ccc2O)nc1C
[2]
  pIC50: < 4.70

## COc1ccc(/C=N/Nc2nc(-c3ccccc3)c(-c3ccccc3)s2)cc1O
[2]
  pIC50: < 4.70

## Oc1ccc(Br)cc1/C=N/Nc1nccs1
[2]
  pIC50: < 4.70

## COc1cc(/C=N/Nc2nc(-c3cccc([N+](=O)[O-])c3)cs2)cc(Br)c1O
[2]
  pIC50: < 4.70

## COc1cc(/C=N/Nc2nc(-c3cccc([N+](=O)[O-])c3)cs2)ccc1O
[1]
  pIC50: < 3.70
  IC90: > 200 µM
  MIC: > 200 µM
[2]
  pIC50: 4.80

## COc1cc(/C=N/Nc2nccs2)cc(OC)c1O
[2]
  pIC50: < 4.70

## CC(/C=C1\SC(=S)N(CCC(=O)Nc2ccc(C(=O)O)c(O)c2)C1=O)=C\c1ccccc1
[2]
  pIC50: < 4.30

## CCOC(=O)c1sc(N/N=C/c2ccc(O)c(OC)c2)nc1C
[1]
  pIC50: 4.23
  IC90: > 200 µM
  MIC: 81 µM (≈ 27.2 µg/mL)
[5]
  pIC50: 3.93
[2]
  pIC50: 4.94

## COc1cc(/C=N/Nc2nccs2)ccc1O
[2]
  pIC50: < 4.70

## O=[N+]([O-])c1ccc(-c2csc(N/N=C\c3ccc(O)c([N+](=O)[O-])c3)n2)cc1
[1]
  pIC50: < 4.00
  IC90: > 100 µM
[2]
  pIC50: 4.70

## CC(/C=C1\SC(=S)N(CCC(=O)Nc2ccc(O)cc2)C1=O)=C\c1ccccc1
[2]
  pIC50: 4.65

## O=[N+]([O-])c1ccc(-c2csc(N/N=C/c3cc(Br)c(O)c(Br)c3)n2)cc1
[1]
  pIC50: 3.89
  IC90: > 200 µM
  MIC: > 200 µM
[5]
  pIC50: 4.73
[2]
  pIC50: 5.64

## O=C(O)c1ccc(/C=N/Nc2nccs2)cc1
[2]
  pIC50: < 4.70

## COc1cc(/C=N/Nc2nc(-c3ccc(Cl)cc3)cs2)cc(Br)c1O
[1]
  pIC50: 3.70
  IC90: > 200 µM
  MIC: > 200 µM
[5]
  pIC50: 4.56
[2]
  pIC50: 5.34

## COc1cc(/C=N/Nc2nc(-c3ccc(Cl)cc3Cl)cs2)ccc1O
[2]
  pIC50: < 4.70

## COc1cc(/C=N/Nc2nc(C)cs2)cc(Br)c1O
[2]
  pIC50: < 4.70

## CO[C@H]1/C=C/O[C@@]2(C)Oc3c(C)c(O)c4c(O)c(c(/C=N/N5CCN(C)CC5)c(O)c4c3C2=O)NC(=O)/C(C)=C\C=C\[C@H](C)[C@H](O)[C@@H](C)[C@@H](O)[C@@H](C)[C@H](OC(C)=O)[C@@H]1C [RIFAMPIN]
[3]
  viability at 0.8 ug/ml: 95%
[4]
  Activity: 2.86 deltalog10CFU
[6]
  Activity: 1.06 deltalog10CFU
[7]
  viability at 80 ug/ml: 73%
[8]
  Activity: 2.39 deltalog10CFU
[9]
  viability at 8 ug/ml: 85%

## O=[N+]([O-])c1ccc(-c2csc(N/N=C/c3cc(Br)cc(Br)c3O)n2)cc1
[1]
  pIC50: 4.07
  IC90: > 200 µM
  MIC: > 200 µM
[2]
  pIC50: 4.71

## COc1cc(/C=N/Nc2nc(-c3ccccc3)cs2)cc(OC)c1O
[2]
  pIC50: < 4.70

## COc1cc(/C=N/Nc2nccs2)cc(Br)c1O
[2]
  pIC50: < 4.70

## CCOC(=O)Cc1csc(N/N=C/c2cc(Br)c(O)c(Br)c2)n1
[2]
  pIC50: < 4.70

## Cc1nc(N/N=C/c2ccc(O)cc2)sc1C
[2]
  pIC50: < 4.70

## COc1cc(/C=N\Nc2nc(-c3ccc([N+](=O)[O-])cc3)cs2)cc([N+](=O)[O-])c1O
[1]
  pIC50: 4.69
  IC90: 28.8 µM
  MIC: 50 µM (≈ 20.8 µg/mL)
[5]
  pIC50: 4.34
[2]
  pIC50: 5.10

## COc1cc(/C=N/Nc2nc(-c3ccccc3)cs2)cc(Br)c1O
[2]
  pIC50: < 4.70

## COc1cc(/C=N/Nc2nc(-c3cccc([N+](=O)[O-])c3)cs2)cc(OC)c1O
[2]
  pIC50: < 4.70

## O=[N+]([O-])c1cccc(-c2csc(N/N=C/c3cccc(O)c3)n2)c1
[2]
  pIC50: < 4.70
